Measured values from ChEMBL document CHEMBL1133606, “2-Carbomethoxy-3-aryl-8-bicyclo[3.2.1]octanes: potent non-nitrogen inhibitors of monoamine transporters” (J Med Chem, 2000).

What was measured:
[1] = target: Monoamine transporters; serotonin & dopamine (UniProt P31645+Q01959); assay: Selectivity, ratio of binding to serotonin transporter (SERT) and dopamine transporter (DAT); assay type: protein assay; settings: Cercopithecidae
Method in brief: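 Ratio computed as IC50 at SERT ([3H]citalopram binding) divided by IC50 at DAT ([3H]WIN 35,428 binding), both measured in caudate-putamen membranes.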

[2] = target: Sodium-dependent serotonin transporter (Homo sapiens, UniProt P31645); assay: Inhibition of [3H]citalopram binding to the serotonin transporter in cynomolgus (macaca fascicularis) monkey caudate putamen.; assay type: tissue-based, Cercopithecidae; settings: target entry is the homologue from another species
Sodium-dependent serotonin transporter, sequence (P31645 whole entry): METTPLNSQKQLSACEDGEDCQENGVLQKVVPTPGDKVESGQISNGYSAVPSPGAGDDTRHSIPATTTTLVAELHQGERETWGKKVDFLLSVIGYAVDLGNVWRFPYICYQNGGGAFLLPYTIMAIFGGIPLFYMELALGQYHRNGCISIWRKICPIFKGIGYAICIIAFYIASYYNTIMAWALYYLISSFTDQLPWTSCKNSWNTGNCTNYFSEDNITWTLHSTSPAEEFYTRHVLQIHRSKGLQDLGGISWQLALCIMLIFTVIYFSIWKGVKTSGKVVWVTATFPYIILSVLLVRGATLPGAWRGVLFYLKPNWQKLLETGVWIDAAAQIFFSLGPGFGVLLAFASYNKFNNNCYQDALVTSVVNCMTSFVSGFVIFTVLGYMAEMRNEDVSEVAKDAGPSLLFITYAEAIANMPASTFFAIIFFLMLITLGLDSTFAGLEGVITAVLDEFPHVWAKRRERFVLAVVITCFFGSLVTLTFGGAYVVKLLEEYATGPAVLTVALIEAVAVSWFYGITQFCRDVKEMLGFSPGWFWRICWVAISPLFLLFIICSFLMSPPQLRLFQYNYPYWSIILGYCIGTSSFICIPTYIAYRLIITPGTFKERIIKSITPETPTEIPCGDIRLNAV
Method in brief: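 Caudate-putamen membranes at 4 mg original wet tissue/mL final, competition vs 1 nM [3H]citalopram in 50 mM Tris·HCl pH 7.4 with 100 mM NaCl, 7–14 drug concentrations, 2 h at 0–4 °C. Filtration on 0.1% polyethyleneimine-presoaked filters, scintillation counting with cpm converted to dpm. Nonspecific binding with 1 μM fluoxetine. IC50 by EBDA, mean of triplicate experiments.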

Monoamine transporters; serotonin & dopamine, sequence (P31645 whole entry, looked up): as the sequence (P31645 whole entry) above
Monoamine transporters; serotonin & dopamine, sequence (Q01959 whole entry, looked up): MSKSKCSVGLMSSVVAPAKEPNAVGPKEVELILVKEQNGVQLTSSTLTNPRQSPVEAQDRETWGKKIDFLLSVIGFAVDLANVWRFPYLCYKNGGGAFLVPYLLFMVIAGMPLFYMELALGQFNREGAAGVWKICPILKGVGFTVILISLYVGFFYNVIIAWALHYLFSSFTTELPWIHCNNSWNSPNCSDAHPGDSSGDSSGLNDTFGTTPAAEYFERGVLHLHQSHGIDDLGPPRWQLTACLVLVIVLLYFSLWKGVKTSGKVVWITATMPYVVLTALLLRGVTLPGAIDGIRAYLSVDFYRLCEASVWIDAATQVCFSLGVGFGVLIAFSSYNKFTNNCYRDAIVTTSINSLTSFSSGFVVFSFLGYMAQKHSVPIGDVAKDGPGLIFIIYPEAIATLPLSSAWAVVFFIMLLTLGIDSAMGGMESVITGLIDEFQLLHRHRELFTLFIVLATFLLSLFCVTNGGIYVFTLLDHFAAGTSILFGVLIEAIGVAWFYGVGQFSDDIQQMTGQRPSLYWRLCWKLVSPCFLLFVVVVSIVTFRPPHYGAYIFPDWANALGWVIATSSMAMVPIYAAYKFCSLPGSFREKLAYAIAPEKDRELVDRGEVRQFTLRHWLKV

SMILES	Selectivity [1]	IC50 ([2]; read-out: IC50)	IC50 [2]
COC(=O)[C@H]1C2CCC(C2)C[C@@H]1c1ccc2ccccc2c1 (stereo in doubt; 9b) [listing 1 of 2 here]	4	–	–
COC(=O)C1C(c2ccc(Cl)c(Cl)c2)CC2CCC1N2C (stereo in doubt; 12a) [listing 1 of 2 here]	2	–	–
COC(=O)C1=C(c2ccccc2)CC2CCC1C2 (stereo unspecified)	–	> 10000 nM	–
COC(=O)[C@H]1C2CCC(C2)C[C@@H]1c1ccc2ccccc2c1 (stereo in doubt; 8b) [listing 1 of 2 here]	67	–	–
COC(=O)[C@@H]1C2CCC(C2)CC1c1ccc2ccccc2c1 (stereo partly specified)	4	–	106 nM
COC(=O)[C@H]1C2CCC(C2)C[C@@H]1c1ccc(Cl)c(Cl)c1 (stereo in doubt; 9a) [listing 1 of 2 here]	14	–	–
COC(=O)C1C(c2ccc3ccccc3c2)CC2CCC1N2C (stereo unspecified)	4	–	2.19 nM
COC(=O)C1=C(c2ccc(F)cc2)CC2CCC1N2C (stereo unspecified)	20	7990 nM	–
COC(=O)c1ccccc1-c1ccc2ccccc2c1	69	–	10000 nM
COC(=O)[C@H]1C(c2ccc3ccccc3c2)CC2CCC1N2C (stereo partly specified)	10	–	5.95 nM
COC(=O)c1ccccc1-c1ccccc1	–	> 70000 nM	–
COC(=O)[C@H]1C2CCC(C2)C[C@@H]1c1ccc2ccccc2c1 (stereo in doubt; 9b) [listing 2 of 2 here]	–	–	64 nM
COC(=O)[C@@H]1C2CCC(C2)C[C@@H]1c1ccc2ccccc2c1 (stereo partly specified)	2	–	60 nM
COC(=O)C1C(c2ccc(Cl)c(Cl)c2)CC2CCC1N2C (stereo in doubt; 12a) [listing 2 of 2 here]	–	–	2 nM
COC(=O)[C@H]1C2CCC(C2)C[C@@H]1c1ccc(Cl)c(Cl)c1 (stereo in doubt; 7a) [listing 1 of 2 here]	3	–	–
COC(=O)[C@H]1C2CCC(C2)C[C@@H]1c1ccc2ccccc2c1 (stereo in doubt; 8b) [listing 2 of 2 here]	–	–	807 nM
COC(=O)[C@@H]1C2CCC(C2)C[C@@H]1c1ccc(Cl)c(Cl)c1 (stereo partly specified)	46	–	650 nM

SMILES	Selectivity [1]	IC50 ([2]; read-out: IC50)	IC50 [2]
COC(=O)C1C(c2ccc(Cl)c(Cl)c2)CC2CCC1N2C (stereo in doubt; 13a) [listing 1 of 2 here]	179	–	–
COC(=O)c1ccccc1-c1ccc(Cl)cc1	68	46000 nM	–
COC(=O)[C@H]1C2CCC(C2)C[C@@H]1c1ccc(Cl)c(Cl)c1 (stereo in doubt; 7a) [listing 2 of 2 here]	–	–	33 nM
COC(=O)C1C(c2ccc(Cl)c(Cl)c2)CC2CCC1N2C (stereo in doubt; 13a) [listing 2 of 2 here]	–	–	358 nM
COC(=O)C1=C(c2ccc(F)cc2)CC2CCC1C2 (stereo unspecified)	91	–	35400 nM
COC(=O)C1=C(c2ccc(Cl)c(Cl)c2)CC2CCC1C2 (stereo unspecified)	726	–	–
COC(=O)C1=C(c2ccc3ccccc3c2)CC2CCC1N2C (stereo unspecified)	38	109 nM	–
COC(=O)[C@H]1[C@@H](c2ccc(F)cc2)C[C@H]2CC[C@H]1N2C (stereo in doubt; 13c)	–	–	12200 nM
COC(=O)c1ccccc1C(=O)OC [DIMETHYL PHTHALATE]	–	> 100000 nM	–
COC(=O)C1=C(c2ccccc2)CC2CCC1N2C (stereo unspecified)	–	–	Not Active
COC(=O)c1ccccc1-c1ccc(F)cc1	2	33000 nM	–
COC(=O)C1=C(c2ccc3ccccc3c2)CC2CCC1C2 (stereo unspecified)	119	–	1310 nM
COC(=O)C1C(c2ccc(Cl)c(Cl)c2)CC2CCC1N2C (stereo in doubt; 14a)	68	–	–
COC(=O)C1=C(c2ccc(Cl)c(Cl)c2)CC2CCC1N2C (stereo unspecified)	723	–	–
COC(=O)C1C2CCC(C2)CC1c1ccccc1 (stereo unspecified)	25	> 20000 nM	–
COC(=O)[C@H]1C2CCC(C2)C[C@@H]1c1ccc(Cl)c(Cl)c1 (stereo in doubt; 9a) [listing 2 of 2 here]	–	–	180 nM
